# An excerpt weighted towards active compounds, which were near 3.7% of everything screened.
# KCNQ1 act: human KCNQ1 channel potentiation or activation; P51787; CHO-K1 KCNQ1, thallium flux FluxOR fluorescence; hits give high values; B-score at 10 µM; actives 0.35% (n = 310,000);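 active = fluorescence ratio B-score, a plate-corrected score, at least three library SD, with initial intensity B-score within 5 SD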
#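 Assay system: CHO-K1 cells stably expressing KCNQ1. Medium: assay buffer for compound exposure, DMSO matched across wells. Timing: 37 °C overnight plating, 90-min dark dye load, 20-min compound pretreatment. Signal: kinetic FluxOR fluorescence, 10 s baseline plus 110 s post-stimulus.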
# KCNQ1 inh: blocks the human KCNQ1 potassium channel. P51787. CHO-K1 KCNQ1, FluxOR thallium flux fluorescence; hits give high values. B-score at 10 µM. actives 1.3% (n = 310,000). AID 2642;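 active = compounds whose thallium flux B-score, printed positive for inhibition, exceeds three library SD while starting fluorescence stays within three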;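 also: channel opened by potassium depolarization with thallium stimulus after 20 min compound exposure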
# hERG protect: hERG (human) protection from proarrhythmic block; Q12809; CHO-hERG, FluxOR thallium flux, dofetilide IC70 present; activation (rescue from dofetilide block), less the hit threshold, % at 10 µM; actives 0.51% (n = 310,000); AID 1511;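 active = activation above the mean of controls blocked by dofetilide plus 5 SD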;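 also: thallium influx through hERG after potassium depolarization seen as dye fluorescence rise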
# Kir21 inh: blocks the mouse Kir2.1 inward-rectifier potassium channel; P35561; HEK293-Kir2.1, FluxOR thallium flux fluorescence; hits give low values; B-score at 10 µM; actives 0.85% (n = 310,000); AID 1672;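 active = fluorescence ratio B-score at or below minus 3 SD of library scores, with starting-brightness B-score within 2 SD, cut at about -4.2 in these data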;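 also: channel flux triggered by added potassium and thallium sulfate stimulus; B-score of peak minus minimum fluorescence over baseline after thallium stimulus; more negative B-score means stronger Kir2.1 block with less thallium influx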
# Target sequence (P35561 whole entry, looked up): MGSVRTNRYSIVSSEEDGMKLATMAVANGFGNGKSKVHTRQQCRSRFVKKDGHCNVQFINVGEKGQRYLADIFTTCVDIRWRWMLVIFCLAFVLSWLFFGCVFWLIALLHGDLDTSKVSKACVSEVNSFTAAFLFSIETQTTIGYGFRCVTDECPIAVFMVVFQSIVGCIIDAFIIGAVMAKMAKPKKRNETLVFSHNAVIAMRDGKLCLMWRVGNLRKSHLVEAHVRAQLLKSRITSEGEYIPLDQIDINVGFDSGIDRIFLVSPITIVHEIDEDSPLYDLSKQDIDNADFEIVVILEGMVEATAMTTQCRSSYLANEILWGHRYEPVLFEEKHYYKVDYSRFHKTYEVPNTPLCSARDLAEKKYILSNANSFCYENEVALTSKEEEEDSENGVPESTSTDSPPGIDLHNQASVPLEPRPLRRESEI
# KCNK3 block: human KCNK3 channel inhibition, primary screen. B-score at 10 µM. actives 0.84% (n = 340,000). CHO-KCNK3 thallium flux, FluxOR fluorescence; hits give low values. O14649;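 active = B-score under library mean minus 4 SD, starting fluorescence ratio at most library mean plus 5 SD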;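 also: more negative B-score means stronger inhibition of thallium flux through KCNK3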
# KCNK9 block: human KCNK9 channel inhibition. AID 488922. HEK293 KCNK9, FluxOR thallium flux fluorescence; hits give low values. B-score at 10 µM. actives 1.2% (n = 310,000);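 active = ratio B-score over 3 SD below the library mean, with starting fluorescence within 5 SD of its mean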;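 also: negative B-score means less thallium flux so channel inhibition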
# KCNQ1 block val: reconfirmed blocker of the human KCNQ1 potassium channel; shares compounds with KCNQ1 inh; KCNQ1 cell line, FluxOR thallium flux fluorescence; inhibition, % at 10 µM; actives 93% (n = 1,600);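 active = primary screen active, with duplicate mean exceeding buffer control mean plus 3 SD of buffer wells, cut at about 28% in these data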;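 also: 0% = buffer control ratio and 100% = XE991 inhibitor control ratio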
# CHO Tl flux: counter-screen for KCNQ1 inhibitors: effect in parental CHO cells. fluorescence ratio (Tl flux) at 10 µM. AID 588366. shares compounds with KCNQ1 inh. actives 21% (n = 1,600). parental CHO-K1, FluxOR thallium flux fluorescence ratio; hits give low values; zero means no signal rise above baseline;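 active = mean of duplicate thallium-flux fluorescence ratios in parental host cells more than 5 SD below the buffer control mean, cut at about 0.38 in these data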;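 also: ratio is peak minus minimum fluorescence divided by baseline fluorescence; actives read low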
# KCNQ1 APC inh: human KCNQ1 inhibition validated by electrophysiology; shares compounds with KCNQ1 inh; KCNQ1-CHO cells, automated patch clamp current; actives 20% (n = 490); calls only at 10 µM;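 active = KCNQ1 current drop exceeding 3 SD of negative control wells, seen in both duplicate runs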;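 also: steady state current during a 2 s step from -80 to +40 mV; negative values mean current inhibition and positive values mean potentiation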
# KCNQ2 inh: KCNQ1 inhibitor that also blocks rat KCNQ2 channel | shares compounds with KCNQ1 inh | KCNQ2 cells, FluxOR thallium flux fluorescence | inhibition, % at 10 µM | actives 71% (n = 1,600) | AID 651746;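 active = mean percent inhibition of the KCNQ2 thallium signal more than 5 SD above the buffer-only control wells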;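 also: KCNQ2 expressed in CHO cells; 0% = buffer control wells and 100% = XE-991 inhibitor control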
# KCNQ1 KCNE1 spec: human KCNQ1/KCNE1 inhibition in KCNQ1 specificity screen. inhibition, % at 10 µM. actives 77% (n = 1,600). KCNQ1/KCNE1 cells, FluxOR thallium flux fluorescence. shares compounds with KCNQ1 inh;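 active = mean percent inhibition of duplicate wells above the buffer-only control mean plus 3 SD of those controls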;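 also: 0% = buffer only wells and 100% = XE-991 inhibitor control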
# The depositor's hits bear a star; i = inactive; / = no result shown; + = active, no number.
SMILES,KCNQ1 act,KCNQ1 inh,hERG protect,Kir21 inh,KCNK3 block,KCNK9 block,KCNQ1 block val,CHO Tl flux,KCNQ2 inh,KCNQ1 KCNE1 spec,others
COc1ccccc1N1C(=O)c2cccc3c(N(C)CCO)ccc(c23)C1=O,i,7*,-20.1,-6.47,i,i,100.0*,0.268*,i,i,
COc1cc2c(cc1OC)C(c1ccc(Br)cc1)CC(=O)N2 (stereo unspecified),i,i,-9.1,0.74,i,i,/,/,/,/,
Cc1csc2c(N3CCN(C(=S)Nc4ccc(C(F)(F)F)cc4)CC3)ncnc12,i,12*,-8.8,0.2,i,i,82.5*,0.539,i,178.0%*,
COc1ccc(C)cc1NC(=O)CSc1nc2ccccc2nc1N1CC(C)OC(C)C1 (stereo unspecified),i,7*,-8.8,1.64,i,i,105.0*,0.436,95.0%*,121.0%*,KCNQ1 APC inh=i
O=C(COc1ccc(Cl)cc1Cl)NCC1(N2CCOCC2)CCCCC1,/,/,/,/,i,/,/,/,/,/,
Cc1ccc(S(=O)(=O)N(Cc2ccccc2)Cc2ccco2)cc1,i,7*,-15.1,-5.04*,i,i,96.0*,0.461,92.7%*,40.5%*,KCNQ1 APC inh=i
CCCc1cc(C(=O)Nc2ccc(C(=O)c3ccc(C)cc3)cc2)n(C)n1,i,11*,-29.9,0.23,i,i,170.0*,0.36*,139.7%*,+,
CCOC(=O)c1c(C)[nH]c(C(=O)N/N=C\c2ccccc2Cl)c1C,i,i,-6.4,-0.24,i,i,/,/,/,/,
CCc1c(O)nc(SCC(=O)Nc2nc3ccccc3s2)n(C2CCCCC2)c1=O,i,7*,-7.5,-1.41,i,i,0.0,0.589,i,i,
CN(C)C(=O)c1ccccc1Sc1ccc(Cl)cc1Cl,i,i,-12.1,-4.16,i,i,/,/,/,/,
Cc1nc2nc(-c3cccs3)cn2nc1C,i,7*,-26.9,-4.01,i,i,104.0*,0.338*,i,i,
COc1ccc(C2=NNC(c3cc(Cl)cc4c3OCOC4)C2)c(O)c1 (stereo unspecified),i,i,-11.9,0.05,/,i,/,/,/,/,
CN1/C(=C\C(=O)Nc2ccc(Cl)cc2)C(C)(C)c2ccccc21,i,10*,-24.0,0,i,-7.15*,99.0*,0.487,116.0%*,47.5%*,KCNQ1 APC inh=i
C=CCNc1ncnc2c1[nH]c1ccc(Cl)cc12,i,7*,-9.1,-0.5,i,i,83.5*,0.523,i,i,
CCOc1cc(/C=N/O)ccc1OCc1ccc(F)cc1,i,i,-4.1,-0.79,i,i,/,/,/,/,
Cc1nc(N2CCC(C)CC2)c2c(C)c(C(=O)Nc3ccc(C)c(F)c3)sc2n1,i,7*,-27.6,1.13,i,i,113.5*,0.416,140.0%*,63.5%*,KCNQ1 APC inh=i
Cc1ccc(CN(C)c2nc(-c3cccnc3)nc3ccccc23)o1,i,i,-14.3,0.13,i,i,/,/,/,/,
Cc1ccc(-n2cccn2)c(CN2CCCC(C(=O)c3sccc3C)C2)c1 (stereo unspecified),i,9*,-17.3,-4.48*,i,i,72.0*,0.404,99.0%*,54.5%*,
CCC(C)Nc1nc(OC(C(F)(F)F)C(F)(F)F)nc(OC(C(F)(F)F)C(F)(F)F)n1 (stereo unspecified),i,7*,-5.3,0.22,i,i,92.0*,0.404,102.3%*,89.5%*,
COc1cc(CNC2CCCCCCC2)cc(Cl)c1OCC(N)=O,i,i,-2.4,-0.99,i,i,/,/,/,/,
O=C(c1ccc2nc[nH]c2c1)N1CCN(c2ncc(C(F)(F)F)cc2Cl)CC1,i,8*,-9.2,-2.35,i,i,0.0,0.584,i,i,
O=C(CNC(=O)c1nn(Cc2ccccc2)c(=O)c2ccccc12)Nc1ccc(F)c(F)c1F,/,/,/,/,i,/,/,/,/,/,
O=C(NC(=S)N1CCN(C/C=C/c2ccccc2)CC1)c1ccco1,i,i,-10.3,1.12,i,i,/,/,/,/,
COC(=O)c1c(C)oc2ccc(N(C(=O)c3ccncc3)S(=O)(=O)c3ccc(C)cc3C)cc12,i,9*,-11.0,-0.63,i,i,135.0*,0.389,126.7%*,131.0%*,KCNQ1 APC inh=i
C=CCOC(=O)C1=C(C)NC(C)=C(C(=O)OCC=C)C1/C=C/c1ccccc1,i,12*,-19.6,0.6,-10.6*,i,135.0*,0.387,101.0%*,126.5%*,KCNQ1 APC inh=i
SMILES,KCNQ1 act,KCNQ1 inh,hERG protect,Kir21 inh,KCNK3 block,KCNK9 block,KCNQ1 block val,CHO Tl flux,KCNQ2 inh,KCNQ1 KCNE1 spec,others
COc1ccc(C)cc1N(CC(=O)NCCSCc1cccc(Cl)c1)S(C)(=O)=O,i,i,-8.1,-1.22,i,i,/,/,/,/,
CC(=O)Nc1ccc(SCC(=O)NC(=O)c2ccc(S(=O)(=O)N(C)C)cc2)cc1,/,/,/,/,i,/,/,/,/,/,
Cc1cc(Br)ccc1NC(=O)CNC(=O)CSc1nccn1C,/,/,/,/,i,/,/,/,/,/,
COc1ccc(S(=O)(=O)NCCSc2ccccc2)cc1OC,i,i,-13.4,0.17,i,i,/,/,/,/,
O=C(Nc1cccc(-c2nc3ccccc3s2)c1)c1cc(=O)c2ccccc2o1,i,i,-35.8,0.54,i,i,/,/,/,/,
O=C(CCS(=O)(=O)c1ccc(Br)cc1)NCc1ccc(F)cc1,i,i,-9.3,-0.38,i,i,/,/,/,/,
N#CC1=C(N)n2c(s/c(=C\c3ccco3)c2=O)=C(C#N)C1c1ccco1 (stereo unspecified),i,i,-6.7,-0.55,i,i,/,/,/,/,
COc1ccc(/C=N/NC(=O)CCn2nc(C)cc2C)cc1,i,i,-9.7,0.78,i,i,/,/,/,/,
O=C(Nc1ccc(Br)cc1)Nc1ccccc1F,i,7*,-5.0,0.85,i,i,51.5*,0.532,i,i,
CCOC(=O)c1oc2ccc(S(=O)(=O)n3nc(-c4cc(OC)c(OC)c(OC)c4)cc3N)cc2c1C,i,7*,-35.8,-0.82,i,i,62.5*,0.419,71.0%*,109.5%*,

# From PubChem BioAssay
